Experimental data from ChEMBL document CHEMBL1143188, “5-Aryl-imidazolin-2-ones as a scaffold for potent antioxidant and memory-improving activity” (Bioorg Med Chem Lett, 2008).
The source made the active and inactive calls. The rule behind the calls is not given here.

Tests used:
Rattus norvegicus [1] = experiment: Memory improving activity in rat passive avoidance model assessed as effect on cycloheximide-induced amnesia at 0.1 mg/kg, po; assay type: functional, organism-based; design: dose 0.1 mg/kg
Method in brief: (§1)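 Passive avoidance: one day after training, compound (0.1–30 mg/kg) or vehicle given orally 30 min before a retention trial. Read-out was latency to move from the light to the dark room; minimum effective dose (MED) reported.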

Brain = experiment: Inhibition of lipid peroxidation in Wistar rat brain homogenates by TBARS assay; assay type: functional, tissue-based
Method in brief: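 Male Wistar rat brain homogenate autooxidized at 37 °C for 30 min with or without compound. Lipid peroxidation read by a modified thiobarbituric acid (TBARS) test; IC50 derived.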

[2] = DPPH radical scavenging activity at 100 uM relative to control; assay type: ADME
Method in brief: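 DPPH 100 μM in ethanol; compound added in ethanol to a final 100 μM; optical density read; scavenging expressed as a percentage of the optical density of a control with excess vitamin C.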

Rattus norvegicus [3] = experiment: Toxicity in po dosed rat; assay type: organism-based; conditions: in vivo
Rattus norvegicus [4] = experiment: Memory improving activity in po dosed rat passive avoidance model assessed as effect on cycloheximide-induced amnesia; assay type: functional; conditions: read-out: MED; method in brief: as §1

Compound | IC50 (Brain) [µM] | further results
CCCCCCOc1ccc(-c2c(C)[nH]c(=O)n2C)cc1 | 7.3 | Activity (Rattus norvegicus [1]): inactive
Cc1[nH]c(=O)n(C2CCCCC2)c1-c1ccccc1OC(C)C | 21.5 | –
CCCCCCc1ccc(-c2c(C)[nH]c(=O)n2C2CCCCC2)cc1 | 13.7 | –
CCCCCCOc1ccc(-c2c(C)[nH]c(=O)n2C2CCCCC2)cc1 | 8.5 | Activity (Rattus norvegicus [1]): inactive
CCCCc1ccc(-c2c(CC)[nH]c(=O)n2C)cc1 | 13.9 | –
CCCCc1ccc(-c2c(C)[nH]c(=O)n2C)cc1 | 10.7 | Activity [2]: 98%; Activity (Rattus norvegicus [3]): > 1000 mg/kg; minimal effective dose (Rattus norvegicus [4]): 0.1 mg/kg
CCCCCc1ccc(-c2c(C)[nH]c(=O)n2C2CCCCC2)cc1 | 10.6 | –
CCCCCCCCCCCCCCCCCCOc1ccc(-c2c(C)[nH]c(=O)n2C2CCCCC2)cc1 | > 100 | –
CCCCCCCc1ccc(-c2c(C)[nH]c(=O)n2C2CCCCC2)cc1 | 8.7 | –
CCCCc1ccc(-c2c(C)[nH]c(=O)n2C(C)C)cc1 | 10.7 | Activity [2]: 78%
CCCCCCCCCCCCCCc1ccc(-c2c(C)[nH]c(=O)n2C)cc1 | 43.8 | –
Cc1[nH]c(=O)n(C2CCCCC2)c1-c1ccc(C2CCCCC2)cc1 | 28.9 | –
CCCCOc1ccc(-c2c(C)[nH]c(=O)n2C)cc1 | 5.1 | minimal effective dose (Rattus norvegicus [4]): 0.3 mg/kg
Cc1[nH]c(=O)n(C2CCCCC2)c1-c1ccc(OCc2ccccc2)cc1 | 8.3 | minimal effective dose (Rattus norvegicus [4]): 0.1 mg/kg
CCCCCCCCCCOc1ccc(-c2c(C)[nH]c(=O)n2C2CCCCC2)cc1 | 10.5 | minimal effective dose (Rattus norvegicus [4]): 0.1 mg/kg
Cc1[nH]c(=O)n(C2CCCCC2)c1-c1ccc(-c2ccccc2)cc1 | 10.9 | minimal effective dose (Rattus norvegicus [4]): 0.1 mg/kg
CCCCCCCOc1ccc(-c2c(C)[nH]c(=O)n2C2CCCCC2)cc1 | 11.6 | –
Cc1[nH]c(=O)n(C)c1-c1ccc(OC(C)C)cc1 | 20.4 | –
CCCCCCCCCCCCCCc1ccc(-c2c(C)[nH]c(=O)n2C2CCCCC2)cc1 | > 100 | –
Cc1[nH]c(=O)n(C)c1-c1ccc(C2CCCCC2)cc1 | 10 | Activity (Rattus norvegicus [3]): > 1000 mg/kg; minimal effective dose (Rattus norvegicus [4]): 0.1 mg/kg
CCCCCCCCCCc1ccc(-c2c(C)[nH]c(=O)n2C)cc1 | 7.9 | minimal effective dose (Rattus norvegicus [4]): 0.3 mg/kg
Cc1[nH]c(=O)n(C2CCCCC2)c1-c1ccc(OC(C)C)cc1 | 13 | –

Compound | IC50 (Brain) [µM] | further results
COc1ccc(-c2c(C)[nH]c(=O)n2C2CCCCC2)cc1 | 20.4 | –
CCCCc1ccc(-c2c(C)[nH]c(=O)n2CCCC)cc1 | 12 | –
Cc1[nH]c(=O)n(C)c1-c1ccc(C(C)(C)C)cc1 | 8.4 | –
Cc1[nH]c(=O)n(C)c1-c1ccc(-c2ccccc2)cc1 | 6.3 | Activity (Rattus norvegicus [3]): > 1000 mg/kg; minimal effective dose (Rattus norvegicus [4]): 0.3 mg/kg
CCCCOc1ccc(-c2c(C)[nH]c(=O)n2C2CCCCC2)cc1 | 13.9 | Activity [2]: 88%
CCCCCc1ccc(-c2c(C)[nH]c(=O)n2C)cc1 | 5.9 | –
CCCCCCCCCCCCCCCCCCc1ccc(-c2c(C)[nH]c(=O)n2C2CCCCC2)cc1 | > 100 | –
CCCCCCCCCCCCCCCCCCc1ccc(-c2c(C)[nH]c(=O)n2C)cc1 | > 100 | –
Cc1[nH]c(=O)n(C2CCCCC2)c1-c1ccc(Oc2ccccc2)cc1 | 7.9 | minimal effective dose (Rattus norvegicus [4]): 0.1 mg/kg
CCCCCCCCOc1ccc(-c2c(C)[nH]c(=O)n2C)cc1 | 4 | minimal effective dose (Rattus norvegicus [4]): 30 mg/kg
CCCCCCCCCCOc1ccc(-c2c(C)[nH]c(=O)n2C)cc1 | 6.9 | minimal effective dose (Rattus norvegicus [4]): 0.1 mg/kg
Cc1ccc(-c2c(C)[nH]c(=O)n2C)cc1 | 85.3 | –
Cc1[nH]c(=O)n(C)c1-c1ccc(OCc2ccccc2)cc1 | 6.7 | Activity (Rattus norvegicus [1]): inactive
Cc1[nH]c(=O)n(C2CCCCC2)c1-c1cccc(OC(C)C)c1 | 10.4 | –
CCCCn1c(-c2ccccc2)c(C)[nH]c1=O | > 100 | –
CCCCCCCCc1ccc(-c2c(C)[nH]c(=O)n2C)cc1 | 19.4 | –
CCCCCCc1ccc(-c2c(C)[nH]c(=O)n2C)cc1 | 9 | minimal effective dose (Rattus norvegicus [4]): 0.3 mg/kg
CCCCCCCCCCCCOc1ccc(-c2c(C)[nH]c(=O)n2C)cc1 | 9.7 | minimal effective dose (Rattus norvegicus [4]): 0.1 mg/kg
CCCCCCCCOc1ccc(-c2c(C)[nH]c(=O)n2C2CCCCC2)cc1 | 8.5 | minimal effective dose (Rattus norvegicus [4]): 30 mg/kg
CCCCCOc1ccc(-c2c(C)[nH]c(=O)n2C2CCCCC2)cc1 | 9.1 | Activity (Rattus norvegicus [1]): inactive
CCCCCCCc1ccc(-c2c(C)[nH]c(=O)n2C)cc1 | 8.4 | minimal effective dose (Rattus norvegicus [4]): 30 mg/kg
CCCCCCCCCCCCOc1ccc(-c2c(C)[nH]c(=O)n2C2CCCCC2)cc1 | 52.4 | –

Compound | IC50 (Brain) [µM] | further results
CCCCCCCOc1ccc(-c2c(C)[nH]c(=O)n2C)cc1 | 5.7 | Activity (Rattus norvegicus [1]): inactive
CCCCc1ccc(-c2c(C)[nH]c(=O)n2-c2ccccc2)cc1 | 16.6 | –
CCCCc1ccc(-c2c(C)[nH]c(=O)n2Cc2ccccc2)cc1 | 12.4 | Activity [2]: 59%
CCCCCCCCc1ccc(-c2c(C)[nH]c(=O)n2C2CCCCC2)cc1 | 10.3 | –
Cc1[nH]c(=O)n(C2CCCCC2)c1-c1ccc(CC(C)C)cc1 | 10.9 | –
Cc1[nH]c(=O)n(C)c1-c1ccc(OCCC(C)C)cc1 | 6.6 | Activity (Rattus norvegicus [1]): inactive
CCCCCCCCCCc1ccc(-c2c(C)[nH]c(=O)n2C2CCCCC2)cc1 | 27 | –
Cc1[nH]c(=O)n(C2CCCCC2)c1-c1ccccc1 | 47.6 | –
CCCc1ccc(-c2c(C)[nH]c(=O)n2C2CCCCC2)cc1 | 13.9 | –
Cc1[nH]c(=O)n(C2CCCCC2)c1-c1ccc(OCCC(C)C)cc1 | 7.2 | Activity (Rattus norvegicus [1]): inactive
CCCCCCCCCCCCCCCCCCOc1ccc(-c2c(C)[nH]c(=O)n2C)cc1 | > 100 | –
CCCCCCCCCCCCc1ccc(-c2c(C)[nH]c(=O)n2C2CCCCC2)cc1 | > 100 | –
CCCCc1ccc(-c2c(C)[nH]c(=O)n2C2CCCCC2)cc1 | 27.1 | –
COc1ccc(-c2c(C)[nH]c(=O)n2C)cc1 | 147 | –
Cc1[nH]c(=O)n(C)c1-c1ccc(Oc2ccccc2)cc1 | 8.1 | Activity (Rattus norvegicus [1]): inactive
CCCc1ccc(-c2c(C)[nH]c(=O)n2C)cc1 | 21.5 | –
CCCCCOc1ccc(-c2c(C)[nH]c(=O)n2C)cc1 | 4.5 | Activity (Rattus norvegicus [1]): inactive
Cc1[nH]c(=O)n(C)c1-c1ccc(CC(C)C)cc1 | 7.8 | minimal effective dose (Rattus norvegicus [4]): 30 mg/kg
Cc1[nH]c(=O)n(C)c1-c1ccccc1 | > 100 | –
CCCCCCCCCCCCc1ccc(-c2c(C)[nH]c(=O)n2C)cc1 | 13 | –
